hDAT+cocaine = human DAT dopamine uptake with cocaine, either direction | Q01959 | LLC-PK1 hDAT cells, [14C]-dopamine uptake with cocaine IC80; actives deviate in either direction | B-score at 10 µM | actives 1.3% (n = 110,000);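 active = Z score or B-score, a plate-position-corrected score, falls beyond the plate's 99.7% confidence bounds, in either direction; inactive = both scores lie inside the 99.7% bounds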;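 also: scored against the spread of the other compound wells on the same plate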
Target sequence (Q01959 whole entry, looked up): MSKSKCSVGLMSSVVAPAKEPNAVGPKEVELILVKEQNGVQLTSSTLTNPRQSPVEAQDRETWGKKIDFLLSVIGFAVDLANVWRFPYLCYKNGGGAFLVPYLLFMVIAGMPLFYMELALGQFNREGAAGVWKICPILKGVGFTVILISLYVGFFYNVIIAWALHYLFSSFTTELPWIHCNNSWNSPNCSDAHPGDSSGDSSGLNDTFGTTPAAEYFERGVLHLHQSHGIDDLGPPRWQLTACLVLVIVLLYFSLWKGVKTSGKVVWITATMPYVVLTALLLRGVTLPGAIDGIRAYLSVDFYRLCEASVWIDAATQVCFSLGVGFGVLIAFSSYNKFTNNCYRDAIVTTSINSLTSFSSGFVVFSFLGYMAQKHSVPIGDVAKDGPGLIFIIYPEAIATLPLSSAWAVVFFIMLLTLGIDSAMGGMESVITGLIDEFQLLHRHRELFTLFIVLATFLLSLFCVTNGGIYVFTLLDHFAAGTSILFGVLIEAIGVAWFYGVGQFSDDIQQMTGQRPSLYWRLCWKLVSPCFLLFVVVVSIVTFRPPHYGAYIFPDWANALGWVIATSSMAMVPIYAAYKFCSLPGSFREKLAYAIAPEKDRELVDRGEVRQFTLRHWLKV
RAM network inh = yeast RAM network inhibition; S. cerevisiae dse1pr::URA3 reporter, 5-FOA growth OD615, 2 d; analog-sensitive cbk1-as2 kinase mutant strain; inhibition, % at 50 µM; actives 1.8% (n = 190,000); AID 868;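 active = inhibition above a set limit, 3 SD over mean compound inhibition, cut at about 8.4% in these data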;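 also: 0% = DMSO-only wells with no growth and 100% = 10 µM 1-NA-PP1 full growth; inhibition rescues growth on 5-FOA so higher OD means more RAM inhibition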
BB579 growth dn = chemicals that inhibit yeast BB579 growth in restrictive medium (lifespan-shortening candidates). S. cerevisiae BB579 growth, OD615, 48 h. inhibition, % at 10 µM. actives 0.51% (n = 140,000);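 active = inhibition above a set limit, 3 SD over the mean compound inhibition, cut at about 44% in these data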
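test system = yeast BB579 (DeaD) | buffer or medium = restrictive CSMM-D medium | doses = single compound dose of 10 µM, 0.25% DMSO final | times = 4 h preincubation and 48 h exposure at 30 °C | technique = culture absorbance at 615 nm | benchmarks = amphotericin B 10 µg/mL, positive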
Yeast life ext = extends the lifespan of yeast; actives 0.68% (n = 130,000); S. cerevisiae growth with nicotinamide, OD615; deaD strain in restrictive glucose medium; inhibition of the nicotinamide effect, % at 10 µM; AID 775;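 active = inhibition above a set limit, placed 3 SD over the median of all compounds, cut at about 26% in these data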;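 also: 0% = nicotinamide-treated wells and 100% = cells grown without nicotinamide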
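Assay system: DeaD-strain S. cerevisiae. Medium: CSMM-D glucose medium, restrictive. Reagent: nicotinamide, 1.5 mM, co-present with compound. Compound: 10 µM single point, 0.25% DMSO. Schedule: culture preincubation 4 h, compound exposure 48 h, both 30 °C. Detection: absorbance at 615 nm.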
WT yeast gro inh = growth inhibition of WT yeast, mitochondrial fusion screen; inhibition, % at 10 µM; actives 2.1% (n = 190,000); AID 1362; mitochondrial fusion phenotypic screen, WT strain; in the data active = inhibition above about 58%; tested in S. cerevisiae
Measles CPE = protection of cells from measles virus; Measles virus-infected cells, CPE protection, absorbance; protection (pct of control), % at 4 µM; actives 1.5% (n = 140,000); in the data active = protection mostly above about 24%, no sharp cut-off; inactive = mostly below about 26%
* marks the source's active call; other numbers are inactive results; . = no result shown. Shown are actives, neighbours in structure and some others; about 6.1% of the full set was active somewhere.

SMILES	hDAT+cocaine	RAM network inh	BB579 growth dn	Yeast life ext	WT yeast gro inh	Measles CPE
Cc1ccccc1/C(N)=N/OC(=O)c1cccs1	.	-1.2	-10.3	-7.7	-0.2	12.3
COc1nccnc1NS(=O)(=O)c1ccc(NC(=S)NC(=O)/C=C/c2ccc(F)cc2)cc1	.	11.2*	-50.2	10.1	-3.5	3.3
Cc1ccc(-n2cc(CN3CCC(O)(c4ccccn4)CC3)c(-c3ccc(F)cc3)n2)cc1	.	0.3	.	.	50.9	.
CCO[C@H]1OC(C(=O)O)=C[C@@H](c2ccc(C(F)(F)F)cc2)[C@@H]1CCCO	-0.97	1.5	.	.	2.9	.
CCN(CC)S(=O)(=O)c1cc(C(=O)Oc2cccc(-c3cnc4ccccc4n3)c2)ccc1OC	.	4.2	-23.9	-1.7	10.7	6.7
CNC(=S)Nc1ccc([N+](=O)[O-])c(C)c1	.	0.4	.	.	27.4	.
CCOC(=O)C1=C(C)n2c(s/c(=C/c3cccc([N+](=O)[O-])c3)c2=O)=NC1c1ccc(O)c(OC)c1 (stereo unspecified)	-0.177	6.0	-26.5	-4.6	70.0*	9.0
COc1cccc(-c2noc(-c3ccc(Cl)nc3)n2)c1	.	0.7	.	.	-1.9	.
O=C(O)c1cn(-c2ccc(N3CCCC3)c(F)c2)c2c(F)c(F)c(F)cc2c1=O	.	1.8	.	.	78.0*	.
Cc1ccc(Cn2c(C)cc3c(c2=O)C(c2cccs2)C(C#N)=C(N)O3)cc1 (stereo unspecified)	-0.672	8.7*	-42.0	-4.4	2.0	4.6
c1ccc(-c2nc3ccccc3[nH]2)nc1	.	0.4	-19.0	-3.7	18.1	11.1
C=CCN(CC=C)c1nc2ccccc2nc1C(C#N)C(=O)OC(C)C (stereo unspecified)	-0.744	0.9	-33.8	36.1*	19.8	2.5
CSc1nc(N2CCOCC2)c2c(c1C#N)CC(C)(C)OC2	-0.127	5.2	-17.9	-9.0	12.3	4.9
C[C@@H](C(=O)NCc1ccc(S(C)(=O)=O)cc1)[C@H]1C[C@]1(C)[C@H](NC(=O)OCc1ccccc1)c1ccccc1	0.851	9.2*	-23.5	2.7	-1.3	5.0
O=C(NN=C1CCCCCCCCCCC1)c1ccccc1F	.	4.0	-10.4	-3.1	6.2	50.0*
CC1(C)CC(=O)C2=C(C1)N=C1SCCC(=O)N1C2c1cccc([N+](=O)[O-])c1 (stereo unspecified)	.	-0.7	.	.	-2.5	.
CC(C)c1ccc(-n2cccc2/C=C2/C(=N)N3C=CSC3=NC2=O)cc1	.	3.7	-4.2	-4.5	87.3*	8.8
CC1(C)CC(=O)C2=C(C1)OC(N)=C([N+](=O)[O-])C2c1cccs1 (stereo unspecified)	.	0.1	-20.5	27.6*	-10.5	4.9
COc1ccc(NC(=O)/C=C/c2cc(Br)ccc2OC)cc1	0.12	1.5	-0.9	-9.0	-18.9	22.7*
Cc1ccc2nc(NCCC(=O)O)nc(-c3ccccc3)c2c1	.	3.4	.	.	-9.8	.
Cc1cc(C(=O)Nc2ccc3c(c2)OCCO3)c(C)o1	-0.15	0.1	-35.7	-24.8	11.1	4.9
COc1cccc(-c2nc(-c3ccc(NC(=O)c4ccncc4)cc3)no2)c1	-1.13	3.0	-38.5	-13.5	-8.3	37.5
O=C(CN1CCCCC1)N/N=C/c1ccccc1OCc1ccccc1	.	-0.6	-17.4	16.1	-8.8	7.2
COCCN1C(=O)N[C@@H](c2ccco2)C(C(=O)OC)=C1C	-0.336	.	.	.	.	.
O=C(CCNC(=O)c1ccccc1Cl)Nc1cc(C(F)(F)F)ccc1Cl	.	1.2	-20.4	-3.9	-3.4	9.7
SMILES	hDAT+cocaine	RAM network inh	BB579 growth dn	Yeast life ext	WT yeast gro inh	Measles CPE
O=C(Nc1cccc2cccnc12)C1CCCC1	.	0.0	-14.0	-2.2	19.1	28.6*
O=C(Oc1cc(=O)n2ccccc2n1)c1ccccc1	.	-0.9	-17.4	43.4*	-14.3	7.9
O=C(Cc1c[nH]c2ccccc12)NNC(=O)c1ccccc1	.	0.1	-4.9	6.1	-3.7	8.6
COc1cc(C(=O)NCc2ccc(-c3nc4ccccc4s3)cc2)cc(OC)c1OC	.	1.1	-14.6	1.6	1.8	9.8
CCOC(=O)c1c(C)nc2sc(C(N)=O)c(N)c2c1-c1ccc(OC)cc1	0.541	3.8	-4.3	0.5	15.5	14.5
COc1ccc(-c2cc(=O)n(-c3nc4ccccc4[nH]3)[nH]2)cc1	0.0918	0.9	95.7*	-24.5	6.8	5.3
Cc1cccc(CSC(=N)N)c1	.	2.0	-4.1	-2.7	6.9	6.7
O=C(CN(c1ccc2c(c1)OCCO2)S(=O)(=O)c1ccccc1)NCc1ccc(Cl)cc1	.	7.8	-41.3	3.7	14.3	4.6
O=C(CSC(=S)N1CCOCC1)N1N=CCC1c1ccccc1 (stereo unspecified)	-0.0177	-0.1	25.5	-6.5	6.3	35.4*
CCn1c(NC(=O)c2ccc(C)cc2)c2ccccc2nc1=O	-0.265	-0.1	8.0	1.4	-17.7	7.8
CCc1nnc(NS(=O)(=O)c2ccc(NC(=S)NC(=O)/C=C/c3ccccc3)cc2)s1	.	3.5	-1.1	-1.3	-0.5	62.9*
Cc1ccc(CNC(=O)C23CN(Cc4ccccc4)CC2C(c2ccc([N+](=O)[O-])cc2)=NO3)cc1 (stereo unspecified)	-0.524	4.5	-40.7	-22.0	-9.5	41.3*
O=C1OC(/C=C/c2ccc(Cl)cc2Cl)=NC/1=C\c1cccs1	.	9.5*	-42.6	1.1	-16.7	32.8
CCOc1ccc2c(c1)-c1c(ssc1=S)C(C)(C)N2C	-0.849	8.8*	-9.5	39.5*	51.5	4.8
CCC(=O)c1cc(-c2nc3ccccc3n2C)n(C)c1	1.22	3.2	-41.9	-14.7	-17.4	7.5
COC(=O)c1sc2ncccc2c1OCc1cccc(Cl)c1	-0.05	9.6*	-27.5	-17.4	16.5	16.8
O=C(CS(=O)CC(=O)N(c1ccccc1)C(C(=O)NC1CCCC1)c1cccs1)Nc1ccc(F)cc1 (stereo unspecified)	-0.0224	3.7	-31.1	-15.7	-2.3	7.7
O=C(C1=C[C@H](C2CCCCC2)C[C@H](OCCCCO)O1)N1CCN(Cc2ccc3c(c2)OCO3)CC1	2.23*	0.6	.	.	12.8	.
OCc1ccc(O)c2ncccc12	0.687	3.4	96.2*	-21.1	6.7	0.6
O=C(c1ccc(CSCc2ccccc2F)o1)N1CCN(c2ccc(N3CCOCC3)nn2)CC1	3.38*	0.0	20.0	-4.2	-4.2	8.3
C=CCOc1nc(N(C)C)nc(N(C)C)n1	0.129	1.1	-21.8	-3.1	0.0	17.1
O=C(/C=C/c1ccccc1)OCc1cnc(Cl)s1	.	0.6	.	.	25.2	.
O=C(CSc1nnc(-c2ccc(F)cc2)o1)Nc1ccccc1N1CCOCC1	3.34*	.	.	.	.	.
CCCn1c2c(c(=N)c3c1CCC3)CCCC2	.	0.9	-4.3	-3.1	10.4	8.6
O=S1(=O)Nc2c(ccc3cccnc23)-c2ccccc21	-0.299	-2.0	99.7*	-12.6	31.3	4.8

Screens (PubChem)
